From ChEMBL document CHEMBL1134139, “Synthesis and biological activity of novel macrocyclic antifungals. modification of the tyrosine moiety of the lipopeptidolactone FR901469” (2001)
Converted amounts (≈) assume the structure as drawn. Numbered stars: 1 amine (or outer) side, 2 acyl side, 3 side chain; on linkers, the order of the positions; unused ones are H or OH. Bridge positions count the residues as written; N and C are the ends. Square brackets hold non-standard residues; d marks the D form. Peptide text beside a SMILES is read from it. Gln(3R-OH) = NC(=O)C[C@@H](O)[C@H](N)C(=O)O; X1 = CCCCCCCCCCCCC[C@H](CC(=O)[*:1])O[*:2]; Pro(3S-OH) = O=C(O)[C@H]1NCC[C@@H]1O; d(aThr) = C[C@@H](O)[C@@H](N)C(=O)O; Hyp = O=C(O)[C@@H]1C[C@@H](O)CN1; Orn = NCCC[C@H](N)C(=O)O

Legend:
[1] = system: Candida parapsilosis; assay: In vitro antifungal activity against Candida parapsilosis 15001 by agar dilution method using Sabouraud Dextrose agar.; assay type: functional; conditions: Lodderomyces parapsilosis
Procedure, shortened: (§1)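 Agar dilution on Sabouraud Dextrose agar. MIC taken as the lowest concentration that inhibits visible growth.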

[2] = system: Meyerozyma guilliermondii; assay: In vitro antifungal activity against Candida guilliermondii FP587 by agar dilution method using Sabouraud Dextrose agar.; assay type: functional; procedure, shortened: as §1
[3] = system: Candida tropicalis; assay: In vitro antifungal activity against Candida tropicalis 8001 by agar dilution method using Sabouraud Dextrose agar.; assay type: functional; procedure, shortened: as §1
[4] = organism: Mus musculus; assay: Ability to hemolyze ICR mouse RBCs at 1 mg/mL using microtiter red blood cell hemolysis assay.
[5] = system: Candida albicans; assay: In vitro Antifungal activity against Candida albicans FP633 by agar dilution method using Sabouraud Dextrose agar.; assay type: functional; procedure, shortened: as §1
[6] = system: Candida albicans; assay: In vitro antifungal activity against Candida albicans FP579 by agar dilution method using Sabouraud Dextrose agar.; assay type: functional; procedure, shortened: as §1
[7] = system: Mus musculus; assay: Compound was evaluated in vivo for antifungal activity and efficacy in disseminated murine candidiasis was determined; assay type: functional
[8] = system: Candida albicans; assay: Compound was evaluated in vivo for antifungal activity and efficacy in disseminated murine candidiasis caused by candida albicans FP633; assay type: functional
[9] = system: Candida albicans; assay: In vitro antifungal activity against Candida albicans FP633 by agar dilution method using Sabouraud Dextrose agar; assay type: functional; procedure, shortened: as §1
[10] = Candida tropicalis, read-out: MIC

| MIC [1] [µg/mL] | MIC [2] [µg/mL] | MIC [3] [µg/mL] | MIC [3, 10] [µg/mL] | MIC [5] [µg/mL] | MIC [6] [µg/mL] | MIC [9] [µg/mL] | Structure (SMILES) | Hemolytic activity [4] [%] | ED50 [7] [mg/kg] | ED50 [8] [mg/kg] |
| --- | --- | --- | --- | --- | --- | --- | --- | --- | --- | --- |
| 0.78 (≈ 0.482 µM) | 0.78 (≈ 0.482 µM) | 1.56 (≈ 0.963 µM) | 1.56 (≈ 0.963 µM) | 0.78 (≈ 0.482 µM) | 1.56 (≈ 0.963 µM) | – | CCCCCCCCCCCCC[C@@H]1CC(=O)N[C@@H]([C@@H](C)O)C(=O)N[C@H](C)C(=O)N[C@@H](Cc2ccc(O)c(NC(=O)CCN)c2)C(=O)N[C@@H](C(C)C)C(=O)N2C[C@H](O)C[C@H]2C(=O)N[C@@H]([C@@H](C)O)C(=O)N[C@@H]([C@@H](C)O)C(=O)N2CC[C@H](O)[C@H]2C(=O)N[C@@H]([C@H](O)CC(N)=O)C(=O)NCC(=O)N[C@@H]([C@@H](C)O)C(=O)N[C@@H](CCCN)C(=O)O1 | 49 | – | – |
| 1.56 (≈ 0.997 µM) | 0.78 (≈ 0.498 µM) | 1.56 (≈ 0.997 µM) | 1.56 (≈ 0.997 µM) | 0.78 (≈ 0.498 µM) | 1.56 (≈ 0.997 µM) | – | CCCCCCCCCCCCC[C@H](CC(=O)N[C@@H](C(=O)N[C@H](C)C(=O)N[C@@H](Cc1ccc(O)c(N)c1)C(=O)N[C@H](C(=O)N1C[C@H](O)C[C@H]1C(=O)N[C@@H](C(=O)N[C@H](C(=O)N1CC[C@H](O)[C@H]1C(=O)N[C@H](C(=O)NCC(=O)N[C@@H](C(N)=O)[C@@H](C)O)[C@H](O)CC(N)=O)[C@@H](C)O)[C@@H](C)O)C(C)C)[C@@H](C)O)OC(=O)[C@@H](C)CCCN | 100 | – | – |
| 0.78 (≈ 0.489 µM) | 0.78 (≈ 0.489 µM) | 0.78 (≈ 0.489 µM) | 0.78 (≈ 0.489 µM) | 0.39 (≈ 0.245 µM) | 0.78 (≈ 0.489 µM) | – | CCCCCCCCCCCCC[C@H](CC(=O)N[C@@H](C(=O)N[C@H](C)C(=O)N[C@@H](Cc1ccc(O)c([N+](=O)[O-])c1)C(=O)N[C@H](C(=O)N1C[C@H](O)C[C@H]1C(=O)N[C@@H](C(=O)N[C@H](C(=O)N1CC[C@H](O)[C@H]1C(=O)N[C@H](C(=O)NCC(=O)N[C@@H](C(N)=O)[C@@H](C)O)[C@H](O)CC(N)=O)[C@@H](C)O)[C@@H](C)O)C(C)C)[C@@H](C)O)OC(=O)[C@@H](C)CCCN | 100 | 0.45 | – |
| 1.56 (≈ 0.98 µM) | 0.78 (≈ 0.49 µM) | 1.56 (≈ 0.98 µM) | 1.56 (≈ 0.98 µM) | 0.39 (≈ 0.245 µM) | 0.78 (≈ 0.49 µM) | – | CCCCCCCCCCCCC[C@H](CC(=O)N[C@@H](C(=O)N[C@H](C)C(=O)N[C@@H](Cc1ccc(O)cc1)C(=O)N[C@H](C(=O)N1C[C@H](O)C[C@H]1C(=O)N[C@@H](C(=O)N[C@H](C(=O)N1CC[C@H](O)[C@H]1C(=O)N[C@H](C(=O)NCC(=O)N[C@@H](C(N)=O)[C@@H](C)O)[C@H](O)CC(N)=O)[C@@H](C)O)[C@@H](C)O)C(C)C)[C@@H](C)O)OC(=O)[C@@H](C)CCCNC(C)=O | 5 | – | – |
| 0.78 (≈ 0.492 µM) | 0.78 (≈ 0.492 µM) | 0.78 (≈ 0.492 µM) | 0.78 (≈ 0.492 µM) | 0.39 (≈ 0.246 µM) | 0.78 (≈ 0.492 µM) | – | CCCCCCCCCCCCC[C@H](CC(=O)N[C@@H](C(=O)N[C@H](C)C(=O)N[C@@H](Cc1ccc(O)c(Cl)c1)C(=O)N[C@H](C(=O)N1C[C@H](O)C[C@H]1C(=O)N[C@@H](C(=O)N[C@H](C(=O)N1CC[C@H](O)[C@H]1C(=O)N[C@H](C(=O)NCC(=O)N[C@@H](C(N)=O)[C@@H](C)O)[C@H](O)CC(N)=O)[C@@H](C)O)[C@@H](C)O)C(C)C)[C@@H](C)O)OC(=O)[C@@H](C)CCCN | 97 | – | – |
| 1.56 | 1.56 | 1.56 | 1.56 | 1.56 | 1.56 | – | CCCCCCCCCCCCC[C@H](CC(=O)N[C@@H](C(=O)N[C@H](C)C(=O)N[C@@H](Cc1ccc(O)c(NC(=O)CCN)c1)C(=O)N[C@H](C(=O)N1C[C@H](O)C[C@H]1C(=O)N[C@@H](C(=O)N[C@H](C(=O)N1CC[C@H](O)[C@H]1C(=O)N[C@H](C(=O)NCC(=O)N[C@@H](C(N)=O)[C@@H](C)O)[C@H](O)CC(N)=O)[C@@H](C)O)[C@@H](C)O)C(C)C)[C@@H](C)O)OC(=O)[C@@H](C)CCCNC(C)=O.Cl | 23 | – | – |
| 0.39 (≈ 0.254 µM) | 0.39 (≈ 0.254 µM) | 0.39 (≈ 0.254 µM) | 0.39 (≈ 0.254 µM) | – | 0.39 (≈ 0.254 µM) | 0.39 (≈ 0.254 µM) | CCCCCCCCCCCCC[C@@H]1CC(=O)N[C@H]([C@@H](C)O)C(=O)N[C@H](C)C(=O)N[C@@H](Cc2ccc(O)cc2)C(=O)N[C@@H](C(C)C)C(=O)N2C[C@H](O)C[C@H]2C(=O)N[C@H]([C@@H](C)O)C(=O)N[C@@H]([C@@H](C)O)C(=O)N2CC[C@H](O)[C@H]2C(=O)N[C@@H]([C@H](O)CC(N)=O)C(=O)NCC(=O)N[C@H]([C@@H](C)O)C(=O)N[C@@H](CCCN)C(=O)O1 [FR-901469] ([d(aThr)][dA]YV[Hyp][d(aThr)]T[Pro(3S-OH)][Gln(3R-OH)]G[d(aThr)][Orn]; linker N-C via X1) | 100 | – | 0.88 |
